Data: ChEMBL document CHEMBL1127419, “A comparative molecular field analysis model for 6-arylpyrrolo[2,1-d] [1,5]benzothiazepines binding selectively to the mitochondrial benzodiazepine receptor” (J Med Chem, 1994)

Columns and labels:
[1] = target: T1, Translocator protein (Rattus norvegicus, UniProt P16257); assay: (§1) Displacement of [3H]-PK 11195 from rat peripheral (mitochondrial) benzodiazepine receptor
Method in brief: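 Male CD rat (~150 g) cerebral cortex membranes washed in 50 mM phosphate-buffered saline, pH 7.4. 10 mg wet tissue incubated 120 min at 4 °C with 1 nM [3H]PK 11195 and 8–12 drug concentrations. Nonspecific binding defined with 1 μM PK 11195. Filtration, scintillation counting. IC50 by nonlinear curve fitting; triplicate points.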

[2] = target: T1, Translocator protein; assay: as §1; remark: listed apart in the source

T1 sequence (P16257 whole entry, looked up): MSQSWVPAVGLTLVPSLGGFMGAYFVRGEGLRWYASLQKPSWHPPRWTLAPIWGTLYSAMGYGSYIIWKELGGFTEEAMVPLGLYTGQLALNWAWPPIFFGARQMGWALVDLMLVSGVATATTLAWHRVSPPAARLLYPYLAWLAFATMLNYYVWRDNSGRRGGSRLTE

Row | Compound | IC50 [1] | IC50 [2]
1 | COc1ccc(C2=C(OC(=O)c3cc(OC)c(OC)c(OC)c3)c3cccn3-c3cc(C(F)(F)F)ccc3S2)cc1 | 100000 nM | 
2 | CC(=O)OC1=C(c2ccc(Cl)cc2)Sc2ccccc2-n2cccc21 | 30.2 nM | 30 nM
3 | CN(C)C(=O)OC1=C(c2ccccc2)Sc2c(Cl)cccc2-n2cccc21 | 3.98 nM | 4 nM
4 | COc1ccc(C2=C(OC(=O)c3ccncc3)c3cccn3-c3ccccc3S2)cc1 | 100000 nM | 
5 | COc1ccc(C2=C(OC(=O)c3cccnc3)c3cccn3-c3ccccc3S2)cc1 | 100000 nM | 
6 | CN(C)C(=O)OC1=C(c2ccccc2)Sc2ccccc2-n2cccc21 | 9.12 nM | 
7 | COc1ccc(C2=C(OC(=O)c3cc(OC)c(OC)c(OC)c3)c3cccn3-c3ccccc3S2)cc1 | 100000 nM | 
8 | COc1ccc(C2=C(OC(=O)c3cc(OC)c(OC)c(OC)c3)c3cccn3-c3cc(Cl)ccc3S2)cc1 | 100000 nM | 
9 | CC(=O)OC1=C(c2ccccc2)Sc2cc(C)ccc2-n2cccc21 | 112 nM | 112 nM
10 | CC(=O)OC1=C(c2ccccc2)Sc2ccc(C)cc2-n2cccc21 | 676 nM | 675 nM
11 | O=C1c2cccn2-c2ccccc2S(=O)(=O)C1c1ccccc1 (stereo not given) | 100000 nM | 
12 | CC(=O)OC1=C(c2ccccc2)Sc2ccccc2-n2cccc21 | 19.5 nM | 
13 | COc1ccc(C2C(=O)c3cccn3-c3ccccc3[S+]2[O-])cc1 (stereo not given) | 22900 nM | 

Continued, in another order:

Row | IC50 [1] | Compound | IC50 [2]
14 | 30.9 nM | CN(C)C(=O)OC1=C(c2ccccc2F)Sc2ccccc2-n2cccc21 | 31 nM
15 | 38 nM | CC(=O)OC1=C(c2ccccc2F)Sc2ccccc2-n2cccc21 | 38 nM
16 | 20.4 nM | COc1ccc(C2=C(OC(C)=O)c3cccn3-c3cccc(Cl)c3S2)cc1 | 
17 | 21.4 nM | CCCC(=O)OC1=C(c2ccccc2)Sc2ccccc2-n2cccc21 | 
18 | 7.59 nM | CC(=O)OC1=C(c2ccccc2)Sc2c(Cl)cccc2-n2cccc21 | 
19 | 66.1 nM | CCC(=O)OC1=C(c2ccccc2)Sc2ccccc2-n2cccc21 | 
20 | 29.5 nM | CCC(=O)OC1=C(c2ccc(OC)cc2)Sc2ccccc2-n2cccc21 | 
21 | 9.12 nM | COc1ccc(C2=C(OC(=O)N(C)C)c3cccn3-c3ccccc3S2)cc1 | 
22 | 28.2 nM | CC(=O)OC1=C(c2ccc(F)cc2)Sc2ccccc2-n2cccc21 | 28 nM
23 | 631 nM | COc1ccc(C2=C(OC(C)=O)c3cccn3-c3ccccc3S2(=O)=O)cc1 | 
24 | 27.5 nM | CCCC(=O)OC1=C(c2ccc(OC)cc2)Sc2ccccc2-n2cccc21 | 
25 | 295 nM | COc1ccc(C2=C(OC(=O)N(C)C)c3cccn3-c3cc(C(F)(F)F)ccc3S2)cc1 | 
26 | 166 nM | COc1ccc(C2=C(OC(=O)N(C)C)c3cccn3-c3cc(Cl)ccc3S2)cc1 | 
27 | 57.5 nM | CS(=O)(=O)OC1=C(c2ccccc2)Sc2ccccc2-n2cccc21 | 
28 | 23.4 nM | CCCCCC(=O)OC1=C(c2ccccc2)Sc2ccccc2-n2cccc21 | 
